Experimental findings from ChEMBL document CHEMBL4028828, “Syntheses of benzophenone-xanthone hybrid polyketides and their antibacterial activities” (2017) are described below.

Converted amounts (≈) assume the structure as drawn. The source made the active and inactive calls. Bounds are passed on as bounds.

Common to all, as to format: functional
One test relates to Staphylococcus aureus. Description: Antibacterial activity against Staphylococcus aureus NBRC 100910 after overnight incubation by microdilution method. In a few lines:
(§1)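 Broth microdilution MIC, modified Eloff method. Compounds were dissolved in DMSO (under 5%) and tested in duplicate. Two-fold serial dilution followed by overnight incubation at 37 °C. MIC is the lowest concentration inhibiting growth.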
Background: In broth dilution the organism is exposed to a series of concentrations in liquid medium.

For a further test, the system named is Bacillus subtilis. As to the kind of experiment: Antibacterial activity against Bacillus subtilis NBRC 13719 after overnight incubation by microdilution method. In a few lines: as §1
The test system of another test is Klebsiella pneumoniae. Description: Antibacterial activity against Klebsiella pneumoniae NBRC 14940 after overnight incubation by microdilution method. In short, it runs like this: as §1
The subject of a further test is Escherichia coli. As to the kind of experiment: Antibacterial activity against Escherichia coli NBRC 102203 after overnight incubation by microdilution method. In short, it runs like this: as §1
Setting [1] is: Staphylococcus aureus, NBRC 100910, read-out: MIC.
Setting [2] is: Bacillus subtilis, NBRC 13719, read-out: MIC.

As usually defined, the MIC is the smallest concentration in the dilution series that meets the test's criterion for growth inhibition.

Consider `COc1cc(OC)c2c(=O)c3c(O)cc(OC)c(C(c4ccccc4)c4cc(OC)c(OC)cc4OC)c3oc2c1` (racemic), for which the minimal inhibitory concentration (MIC) in the test with Staphylococcus aureus (setting [1]) and with Bacillus subtilis (setting [2]) was > 100 µM each time. In addition, the outcome with Klebsiella pneumoniae and in the test on Escherichia coli was inactive.

Turning to `COc1cc(OC)c(C(c2ccccc2)c2c(O)cc(O)c3c(=O)c4c(O)cc(O)cc4oc23)cc1OC` (single isomer, unassigned; (-)) [listing 1 of 2 here], the outcome in the test with Klebsiella pneumoniae and in the test on Escherichia coli was inactive.

In the case of `COc1cc(OC)c(C(c2ccccc2)c2c(O)cc(O)c3c(=O)c4ccccc4oc23)cc1OC` (single isomer, unassigned; (+)) [listing 1 of 2 here], the outcome with Klebsiella pneumoniae and with Escherichia coli was inactive.

`COc1cc(OC)c(C(c2ccccc2)c2c(O)cc(O)c3c(=O)c4c(O)cc(O)cc4oc23)cc1OC` (single isomer, unassigned; (-)) [listing 2 of 2 here]: the results for the MIC with Staphylococcus aureus (setting [1]) and in the test with Bacillus subtilis (setting [2]) were 12.5 µM (≈ 6.46 µg/mL) and 100 µM (≈ 51.7 µg/mL), respectively.

Regarding `COc1cc(OC)c(C(c2ccccc2)c2c(O)cc(O)c3c(=O)c4ccc(O)cc4oc23)cc1OC` (stereo in doubt; (+)-2) [listing 1 of 2 here], the result in the test with Klebsiella pneumoniae and in the test on Escherichia coli was inactive.

`O=c1c2ccc(O)cc2oc2cc(O)cc(O)c12`: the values for the MIC in the test on Staphylococcus aureus (setting [1]) and with Bacillus subtilis (setting [2]) were 100 µM (≈ 24.4 µg/mL) and > 100 µM, respectively. Besides, the result in the test with Klebsiella pneumoniae and in the test with Escherichia coli was inactive.

Turning to `COc1cc(OC)c(C(c2ccccc2)c2c(O)cc(O)c3c(=O)c4ccc(O)cc4oc23)cc1OC` (stereo in doubt; (-)-2) [listing 1 of 2 here], the MIC in the test on Staphylococcus aureus (setting [1]) turned out to be 10 µM (≈ 5.01 µg/mL).

In the case of `COc1cc(OC)c(C(c2ccccc2)c2c(O)cc(O)c3c(=O)c4c(O)cc(O)cc4oc23)cc1OC` (single isomer, unassigned; (+)) [listing 1 of 2 here], the result in the test on Klebsiella pneumoniae and in the test on Escherichia coli was inactive.

For `NC[C@H]1O[C@H](O[C@H]2[C@H](O)[C@@H](O[C@H]3O[C@H](CO)[C@@H](O)[C@H](N)[C@H]3O)[C@H](N)C[C@@H]2N)[C@H](N)[C@@H](O)[C@@H]1O` [BEKANAMYCIN], the MIC in the test on Staphylococcus aureus (setting [1]) and with Bacillus subtilis (setting [2]) was 1.25 µM (≈ 0.604 µg/mL) in each case.

As to `COc1cc(OC)c(C(c2ccccc2)c2c(O)cc(O)c3c(=O)c4ccc(O)cc4oc23)cc1OC` (stereo in doubt; (-)-2) [listing 2 of 2 here], the result with Klebsiella pneumoniae and in the test on Escherichia coli was inactive.

Consider `COc1cc(OC)c2c(=O)c3c(O)cc(O)c(C(c4ccccc4)c4cc(OC)c(OC)cc4OC)c3oc2c1` (racemic), for which the minimal inhibitory concentration (MIC) in the test on Staphylococcus aureus (setting [1]) and with Bacillus subtilis (setting [2]) was > 100 µM in each case. Moreover, the result in the test with Klebsiella pneumoniae and in the test with Escherichia coli was inactive.

`O=c1c2c(O)cc(O)cc2oc2cc(O)cc(O)c12`: the minimal inhibitory concentration (MIC) in the test on Staphylococcus aureus (setting [1]) was 50 µM (≈ 13 µg/mL); in the test on Bacillus subtilis (setting [2]), > 100 µM. Also, the result with Klebsiella pneumoniae and in the test on Escherichia coli was inactive.

Consider `COc1cc(OC)c2c(=O)c3c(O)cc(O)cc3oc2c1`, for which the minimum inhibitory concentration (MIC) in the test on Staphylococcus aureus (setting [1]) and in the test on Bacillus subtilis (setting [2]) was > 100 µM each time. Besides, the outcome in the test on Klebsiella pneumoniae and in the test on Escherichia coli was inactive.

In the case of `Oc1ccc(O)c(O)c1`, the MIC in the test on Staphylococcus aureus (setting [1]) and with Bacillus subtilis (setting [2]) was > 100 µM throughout. In addition, the outcome in the test on Klebsiella pneumoniae and in the test with Escherichia coli was inactive.

For `COc1cc(OC)c(C(c2ccccc2)c2c(O)cc(O)c3c(=O)c4ccc(O)cc4oc23)cc1OC` (racemic) [listing 1 of 2 here], in the test with Bacillus subtilis (setting [2]), the MIC was 12.5 µM (≈ 6.26 µg/mL).

For `COc1cc(OC)c(C(O)c2ccccc2)cc1OC` (stereo not drawn), the MIC in the test with Staphylococcus aureus (setting [1]) and in the test on Bacillus subtilis (setting [2]) was > 100 µM in each case. Besides, the outcome in the test on Klebsiella pneumoniae and with Escherichia coli was inactive.

For `COc1cc(OC)c(C(=O)c2ccccc2)cc1OC`, the minimal inhibitory concentration (MIC) with Staphylococcus aureus (setting [1]) and in the test on Bacillus subtilis (setting [2]) was > 100 µM throughout. Moreover, the outcome in the test on Klebsiella pneumoniae and in the test on Escherichia coli was inactive.

`CC1(C)S[C@@H]2[C@H](NC(=O)[C@H](N)c3ccccc3)C(=O)N2[C@H]1C(=O)O` [AMPICILLIN]: the minimum inhibitory concentration (MIC) in the test on Staphylococcus aureus (setting [1]) and with Bacillus subtilis (setting [2]) was 1.25 µM (≈ 0.437 µg/mL) in each case.

In turn, `COc1cc(OC)c(C(c2ccccc2)c2c(O)cc(O)c3c(=O)c4ccc(O)cc4oc23)cc1OC` (stereo in doubt; (+)-2) [listing 2 of 2 here] registered an MIC in the test on Bacillus subtilis of 10 µM (≈ 5.01 µg/mL).

Take `COc1cc(OC)c(C(c2ccccc2)c2c(O)cc(O)c3c(=O)c4ccccc4oc23)cc1OC` (racemic) [listing 1 of 2 here]: the outcome in the test on Klebsiella pneumoniae and in the test on Escherichia coli was inactive.

Turning to `O=c1c2ccccc2oc2cc(O)cc(O)c12`, the MIC is 100 µM (≈ 22.8 µg/mL) with Staphylococcus aureus (setting [1]) and > 100 µM with Bacillus subtilis (setting [2]). In addition, the result in the test on Klebsiella pneumoniae and in the test with Escherichia coli was inactive.

Consider `COc1cc(OC)c(C(c2ccccc2)c2c(O)cc(O)c3c(=O)c4c(O)cc(O)cc4oc23)cc1OC` (racemic), for which the outcome with Klebsiella pneumoniae and in the test on Escherichia coli was inactive.

Turning to `COc1cc(OC)c(C(c2ccccc2)c2c(O)cc(O)c3c(=O)c4ccccc4oc23)cc1OC` (racemic) [listing 2 of 2 here], the MIC in the test with Staphylococcus aureus is 25 µM (≈ 12.1 µg/mL); in the test with Bacillus subtilis (setting [2]) it was > 100 µM.

Compound `COc1cc(OC)c(C(c2ccccc2)c2c(O)cc(O)c3c(=O)c4ccccc4oc23)cc1OC` (single isomer, unassigned; (+)) [listing 2 of 2 here] came in with an MIC with Staphylococcus aureus of 10 µM (≈ 4.85 µg/mL).

On to `COc1cc(OC)c(C(c2ccccc2)c2c(O)cc(O)c3c(=O)c4ccc(O)cc4oc23)cc1OC` (racemic) [listing 2 of 2 here], for which the result in the test with Klebsiella pneumoniae and with Escherichia coli was inactive.

Regarding `COc1cc(OC)c(C(c2ccccc2)c2c(O)cc(O)c3c(=O)c4ccccc4oc23)cc1OC` (single isomer, unassigned; (-)) [listing 1 of 2 here], the outcome in the test on Klebsiella pneumoniae and with Escherichia coli was inactive.

On to `COc1cc(OC)c(C(c2ccccc2)c2c(O)cc(O)c3c(=O)c4c(O)cc(O)cc4oc23)cc1OC` (single isomer, unassigned; (+)) [listing 2 of 2 here], for which the minimal inhibitory concentration (MIC) with Staphylococcus aureus was determined as 10 µM (≈ 5.17 µg/mL); against Bacillus subtilis, 50 µM (≈ 25.8 µg/mL).

For the compound `COc1cc(O)c2c(=O)c3c(OC)cc(OC)cc3oc2c1`, the MIC in the test on Staphylococcus aureus (setting [1]) and in the test with Bacillus subtilis (setting [2]) was > 100 µM throughout. In addition, the outcome in the test on Klebsiella pneumoniae and in the test on Escherichia coli was inactive.

In the test on Staphylococcus aureus, `COc1cc(OC)c(C(c2ccccc2)c2c(O)cc(O)c3c(=O)c4ccccc4oc23)cc1OC` (single isomer, unassigned; (-)) [listing 2 of 2 here] had a minimum inhibitory concentration (MIC) of 50 µM (≈ 24.2 µg/mL).
